# Fewer inactive variants are shown than the library holds.
# B1: tRNA (parent)
# chain: GUUCCGUUGGCGUAAUGGUAACGCGUCUCCCUCCUAAGGAGAAGACUGCGGGUUCGAGUCCCGUACGGAACG
# Variants of: B1
# Assay: yeast fitness relative to wild type (ratio to wild type); higher = fitter; tRNA-Arg(CCU), competitive growth, 37 C, YPD
# Procedure, shortened: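 A pool of Saccharomyces cerevisiae strains, each with a tRNA-Arg(CCU) gene variant at the native genomic locus, was competed in YPD at 37°C for 24 hours across six parallel replicates. The variants had been chemically synthesised at a 3% per-site mutation rate over 69 sites, and gene amplicons before and after competition were read by 100-nucleotide paired-end sequencing. Darwinian fitness relative to wild type rested on changes in genotype frequencies. Genotypes required ≥ 100 starting reads, and estimates < 0.5 were set to 0.5.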
row,Variant,yeast fitness
1,A15G A36U C61U,≤ 0.5
2,A15C G48C,0.69
3,A15G G17A U26C C61U G67A,≤ 0.5
4,A15C G39A G56A,≤ 0.5
5,A15G G18A A45C,0.57
6,A15G C30U G52A A70U,0.581
7,A15G A43U G68C,0.581
8,A15G C34A,0.811
9,A15G C30G A37C C49U G63A,≤ 0.5
10,A15G C29G C46U,0.52
11,A15G C27G C55U,≤ 0.5
12,A15G C29G G52A C66U,0.671
13,A15G A43C C61A,≤ 0.5
14,A15C G52A,0.712
15,A15G A37G G56C,≤ 0.5
16,A15C G48C C66U G67C,≤ 0.5
17,A15C G58A G68A A70C,≤ 0.5
18,A15G C22A C29U U54C,≤ 0.5
19,A15G C27A C31A A57C,≤ 0.5
20,A15C G58C,0.575
21,A15G C29G C31A A37G,≤ 0.5

row,Variant,yeast fitness
1,A15C G39A,0.664
2,A15C G39C,0.638
3,A15G A21C C49U,≤ 0.5
4,A15G C31U A45U,0.668
5,A15C U54C C66G,≤ 0.5
6,A15G C29A A37G,≤ 0.5
7,A15G G18A G58C A69U,≤ 0.5
8,A15G A20U C29G A43G A70U,≤ 0.5
9,A15G A70U,1.03
10,A15C G17A U35A,≤ 0.5
11,A15G A36C G50C,≤ 0.5
12,A15C G18C A40U,≤ 0.5
13,A15C G56C,0.685
14,A15C U26A G50C,≤ 0.5
15,A15C U28C G48C G50U,≤ 0.5
16,A15C G48A A57G C61A,≤ 0.5
17,A15G C27U G44A G56C,≤ 0.5
18,A15G C27U C34U A57U C62A,0.563
19,A15G C27G A42G G63A,≤ 0.5
20,A15G C27U C62G,0.627
21,A15G A20C A21C G23A G52U,≤ 0.5

row,Variant,yeast fitness
1,A15G G17A C29G C31U C46A,≤ 0.5
2,A15G C22U A36U C60A,0.589
3,A15G C62U,0.994
4,A15G C62A,0.798
5,A15G C30G A40U A42C C49G,≤ 0.5
6,A15G C27U C29U A37C C60U A69C,≤ 0.5
7,A15G C22G G23C A43C G50C A70U,≤ 0.5
8,A15C G68A,0.76
9,A15C U16A G56C A57C C60U,≤ 0.5
10,A15G A21G C34U G44A C61A A70C,≤ 0.5
11,A15G C46U C61G,0.581
12,A15G C24G C29U C34G U35C C49U C62U,≤ 0.5
13,A15G C22G A36U A40G A69U,≤ 0.5
14,A15C G23C U64C A65G,≤ 0.5
15,A15G C34U C49A,0.6
16,A15G A45C A69U,0.779
17,A15C U32C C62U,0.54
18,A15G C27A C49U C55G,≤ 0.5
19,A15C G51C,0.504
20,A15G A20U C22U G38C,≤ 0.5
21,A15C U35A A36G G41A U47A,≤ 0.5

row,Variant,yeast fitness
1,A15G G17A A65G,≤ 0.5
2,A15G A21C C24G A40U C49U,≤ 0.5
3,A15G C46G C55U,≤ 0.5
4,A15C G23A C24G C46G C55G,≤ 0.5
5,A15C U16C C27U C31G A69C,≤ 0.5
6,A15G C61U G67A,0.549
7,A15G A36C C46A C66U,≤ 0.5
8,A15G C22U A36U C62U,≤ 0.5
9,A15G C46U A65U,0.735
10,A15C G17A G68A,≤ 0.5
11,A15C G50C U53A C66A,≤ 0.5
12,A15G A45C C61U,0.574
13,A15C G38A,0.581
14,A15G C30A U59C C62U G68U,≤ 0.5
15,A15G G17A C30A U47C,≤ 0.5
16,A15G A36G A43U,0.601
17,A15C G44A G67A,≤ 0.5
18,A15G C29G C34G U64C,≤ 0.5
19,A15G C30G A42C A43C C46G,≤ 0.5
20,A15G C30G C62G,≤ 0.5
21,A15G A21U,0.989

# From the RNAGym collection of RNA variant scans (doi:10.1126/science.aae0568)
